The values below come from ChEMBL document CHEMBL5344470, “Probing the Use of Triphenyl Phosphonium Cation for Mitochondrial Nucleoside Delivery” (ACS Med Chem Lett, 2024).

Data set [1] is described as follows: Cytotoxicity against human MCF7 cells assessed as cell viability upto 50 uM measured after 72 hrs by MTT assay relative to control. The data set is classed as toxicity, cell-based. To be noted: read-out: Activity. The method, boiled down:
(§1)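 MCF-7 breast cancer cells exposed to test compounds at a range of concentrations (up to 100 μM) for 72 h; cell viability measured and expressed as percentage viability or cell death relative to untreated control.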
For orientation: Tetrazolium assays rely on reduction of a dye to a coloured formazan, in cell work by metabolically active cells.

Data set [2] is described as follows: Cytotoxicity against human MCF7 cells assessed as cell viability at 100 uM measured after 72 hrs by MTT assay relative to control. The data set is classed as toxicity, cell-based. As to conditions: read-out: Activity; call rule not given here. The method, boiled down:
as §1

Data set [3] can be described thus: Drug metabolism assessed as compound hydrolysis by measuring 2-(6-hydroxy-3-oxo-3H-xanthen-9-yl)-5-((1-((2R,4S,5R)-4-hydroxy-5-(hydroxymethyl)tetrahydrofuran-2-yl)-2-oxo-1,2-dihydropyrimidin-4-yl)carbamoyl)benzoic acid formation. The data set is classed as ADME. The method, boiled down:
(§2)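 Compounds incubated with pig liver esterase, cell culture medium or MCF-7 cell extracts; decomposition followed by HPLC with direct injection of the biological medium, no sample pretreatment; half-lives determined; hydrolysis metabolite identified by co-injection with authentic sample.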

Data set [4] can be described thus: Drug localization in mitochondria of human MCF7 cells at 50 uM incubated for 24 hrs by MitoTracker red CMXRos staining based confocal fluorescence microscopy. The data set is classed as ADME. To be noted: mcf7, 24 h. The method, boiled down: (§3)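 MCF-7 cells incubated 24 h at 37 °C with 50 μM fluorescein-labelled compound; mitochondria stained with 200 nM MitoTracker red CMXRos and nuclei with Hoechst 33342 (10 μg/mL final); cells washed twice with medium, then imaged by confocal microscopy (488 nm fluorescein, 561 nm MitoTracker, 760 nm Hoechst, 63×/1.4 oil objective); untreated cells as control.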

Data set [5] is described as follows: Drug concentration in living human MCF7 cells at 10 uM incubated for 24 hrs by flow cytometry analysis. To be noted: mcf7, 24 h. The data set is classed as ADME, cell-based. The method, boiled down: (§4)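 Living MCF-7 cells incubated 24 h with test compounds at different concentrations; fluorescein-labelled compound uptake quantified by flow cytometry as percentage internalization; mean ± SEM of three independent experiments.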
A general note: In flow cytometry, cells or beads pass a laser one at a time.

A short description of data set [6]: Stability of compound in culture media assessed as compound hydrolysis by measuring half life at 50 uM by HPLC analysis. The data set is classed as physicochemical. The method, boiled down:
as §2

The nature of data set [7]: Stability of compound in MCF7 cell extract assessed as compound hydrolysis by measuring half life at 50 uM by HPLC analysis. The data set is classed as physicochemical. To be noted: human. The method, boiled down: as §2
Data set [8] in a line: Drug concentration in living human MCF7 cells at 25 uM incubated for 24 hrs by flow cytometry analysis. The data set is classed as ADME, cell-based. As to conditions: mcf7, 24 h. The method, boiled down: as §4
The nature of data set [9]: Drug localization in mitochondria of human MCF7 cells assessed as appearance of green and red overlapped superimposed images at 100 uM incubated for 24 hrs by MitoTracker red CMXRos staining based super-resolution confocal fluorescence microscopy. The data set is classed as ADME. To be noted: mcf7, 24 h. The method, boiled down: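 Living MCF-7 cells treated 24 h with 100 μM fluorescein-labelled compound, stained with 100 nM MitoTracker red CMXRos and Hoechst 33342 (10 μg/mL final), washed twice with medium; Airyscan super-resolution confocal imaging (488/561/405 nm, 63×); co-localization judged from overlapping green and red areas in superimposed images; untreated cells as control.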

Data set [10] is described as follows: Drug concentration in living human MCF7 cells at 50 uM incubated for 24 hrs by flow cytometry analysis. The data set is classed as ADME, cell-based. As to conditions: mcf7, 24 h. The method, boiled down:
as §4

The nature of data set [11]: Drug accumulation in living human MCF7 cells at 25 uM incubated for 24 hrs by flow cytometry analysis. The data set is classed as ADME, cell-based. As to conditions: mcf7, 24 h. The method, boiled down: as §4
A short description of data set [12]: Drug concentration in living human MCF7 cells at 5 uM incubated for 24 hrs by flow cytometry analysis. The data set is classed as ADME, cell-based. As to conditions: mcf7, 24 h. The method, boiled down: as §4
The test system of another data set is esterase. Put plainly: Stability of compound assessed as pig liver esterase mediated hydrolysis by measuring half life at 50 uM by HPLC analysis. The data set is classed as ADME, Sus scrofa. The method, boiled down: as §2
A short description of data set [13]: Drug localization in cytoplasm of human MCF7 cells at 50 uM incubated for 24 hrs by confocal fluorescence microscopy. The data set is classed as ADME, subcellular. To be noted: mcf7, 24 h. The method, boiled down:
as §3

The nature of data set [14]: Drug internalization in living human MCF7 cells at 10 uM incubated for 24 hrs by flow cytometry analysis. The data set is classed as ADME, cell-based. As to conditions: mcf7, 24 h. The method, boiled down:
as §4

The nature of data set [15]: Drug internalization in living human MCF7 cells at 5 uM incubated for 24 hrs by flow cytometry analysis. To be noted: mcf7, 24 h. The data set is classed as ADME, cell-based. The method, boiled down:
as §4

Data set [16] concerns MCF7. The experiment in a line: Cytotoxicity against human MCF7 cells assessed as cell death at 10 uM measured after 72 hrs by MTT assay relative to control. The data set is classed as toxicity, cell-based. As to conditions: mcf7, 72 h. The method, boiled down: as §1
Data set [17] can be described thus: Drug internalization in living human MCF7 cells at 50 uM incubated for 24 hrs by flow cytometry analysis. The data set is classed as ADME, cell-based. To be noted: mcf7, 24 h. The method, boiled down: as §4
Data set [18] concerns MCF7. The experiment in a line: Cytotoxicity against human MCF7 cells assessed as cell death at 50 uM measured after 72 hrs by MTT assay relative to control. The data set is classed as toxicity, cell-based. As to conditions: mcf7, 72 h. The method, boiled down:
as §1

A short description of data set [19]: Stability of compound in culture media assessed as compound hydrolysis at 50 uM by HPLC analysis. The data set is classed as physicochemical. The method, boiled down:
as §2

Broadly, the half-life is how long it takes for the measured level to halve. Take `O=C(CCCCCCCCC[P+](c1ccccc1)(c1ccccc1)c1ccccc1)OC[C@H]1O[C@@H](n2ccc(NC(=O)c3ccc(-c4c5ccc(=O)cc-5oc5cc(O)ccc45)c(C(=O)O)c3)nc2=O)C[C@@H]1O.O=C([O-])C(F)(F)F`: the viability at 72 h, up to 50 µM in [1] stood at 84%. Also, in data set [2], the viability at 72 h, 100 µM is 60%. For the same compound, the Drug metabolism result in data set [3] is “Metabolite_Detected”. In addition, the Drug uptake entry is “Active” in data set [4]; 24% in data set [5]; 96% in [8]; “Active” in data set [9]; 100% in data set [10]; 96% in data set [11]. The Drug uptake in data set [12] was 3%. Besides, the values for the half-life at 50 µM (in [6]; in [7]; in the data set with esterase) were more than 1070 min, more than 504 min and less than 15 min, respectively.

As for `Nc1ccn([C@H]2C[C@H](O)[C@@H](COC(=O)CCCCCCCCC[P+](c3ccccc3)(c3ccccc3)c3ccccc3)O2)c(=O)n1.O=C(O)C(F)(F)F.O=C([O-])C(F)(F)F`, the half-life at 50 µM was more than 1070 min in data set [6], more than 504 min in [7] and less than 15 min in the data set with esterase.

Turning to `O=C(Nc1ccn([C@H]2C[C@H](O)[C@@H](CO)O2)c(=O)n1)c1ccc(-c2c3ccc(=O)cc-3oc3cc(O)ccc23)c(C(=O)O)c1`, the Drug uptake entry was “Active” in data set [13]; “Not Active” in [4]; 12% in data set [5]; 62% in data set [8]; 87% in [10]; 62% in data set [11]. In [12], this compound returned a Drug uptake of 2%.

On to `O=C(CC[P+](c1ccccc1)(c1ccccc1)c1ccccc1)OC[C@H]1O[C@@H](n2ccc(NC(=O)c3ccc(-c4c5ccc(=O)cc-5oc5cc(O)ccc45)c(C(=O)O)c3)nc2=O)C[C@@H]1O.O=C([O-])C(F)(F)F`, for which the Drug uptake in data set [14] was 61%; in data set [15] it was 27%; in data set [13] it was “Active”; in data set [4], “Active”; in [5], 61%; in data set [8], 96%. The Drug uptake in [10] is 99%; in data set [11], more than 95%; in data set [12], 27%.

For the compound `O=C(CCCCC[P+](c1ccccc1)(c1ccccc1)c1ccccc1)OC[C@H]1O[C@@H](n2ccc(NC(=O)c3ccc(-c4c5ccc(=O)cc-5oc5cc(O)ccc45)c(C(=O)O)c3)nc2=O)C[C@@H]1O.O=C([O-])C(F)(F)F`, the Activity was 61% in the data set on MCF7 [16] and 44% with MCF7 [18]. Further, the Drug uptake in [5] stood at 0.8%; in data set [17], 17%; in [8], 3%; in data set [10], 17%; in data set [12], 0.4%.

Turning to `Nc1ccn([C@H]2C[C@H](O)[C@@H](COC(=O)CC[P+](c3ccccc3)(c3ccccc3)c3ccccc3)O2)c(=O)n1.O=C(O)C(F)(F)F.O=C([O-])C(F)(F)F`, the results for the half-life at 50 µM (in data set [7]; in the data set on esterase) were more than 504 min and less than 15 min, respectively. Further, the Stability result in data set [19] is “Unstable”.

With `Nc1ccn([C@H]2C[C@H](O)[C@@H](COC(=O)CCCCC[P+](c3ccccc3)(c3ccccc3)c3ccccc3)O2)c(=O)n1.O=C(O)C(F)(F)F.O=C([O-])C(F)(F)F`, the half-life at 50 µM is more than 1070 min in data set [6], more than 504 min in [7] and less than 15 min with esterase.
